# From ChEMBL document CHEMBL1135980, “Novel angular benzophenazines: dual topoisomerase I and topoisomerase II inhibitors as potential anticancer agents” (J Med Chem, 2002)
# Columns and labels:
# NCI-H69 [1] = test: Rf is the resistance factor and is the ratio of the IC50 on the resistant cell line over the IC50 on the parental H69/P cell line; type: functional, Homo sapiens
# Procedure, shortened: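 Resistance factor computed as IC50 in H69/LX4 (Pgp-overexpressing) divided by IC50 in H69/P. Both IC50s come from a 5-6 day Alamar Blue proliferation assay.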
# NCI-H69 [2] = test: Cytotoxicity measured using the drug resistant, P-glycoprotein (Pgp) expressing human small cell lung carcinoma cell line H69/LX4; type: functional, cell-based
# Procedure, shortened: (§1)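 H69/P (parental) or H69/LX4 (P-glycoprotein-overexpressing) human SCLC cells; compound added, then 5-6 days incubation; proliferation read with Alamar Blue.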
# NCI-H69 [3] = test: Cytotoxicity measured using the H69 parental (H69/P) human small cell lung carcinoma cell line; type: functional, cell-based; procedure, shortened: as §1
SMILES,Rf (NCI-H69 [1]),IC50 (NCI-H69 [2]),IC50 (NCI-H69 [3])
CN(C)CCNC(=O)c1cccc2nc3ccc4cc([N+](=O)[O-])ccc4c3nc12,1.4,69 nM,49 nM
CN(C)CCNC(=O)c1cccc2nc3ccc4c(F)cccc4c3nc12,0.7,78 nM,111 nM
CNc1ccc2nc3ccc4c(OC)cccc4c3nc2c1C(=O)NCCN(C)C,1.1,143 nM,127 nM
CN(C)CCNC(=O)c1cccc2nc3ccc4c(OCC(N)=O)cccc4c3nc12,3.7,328 nM,89 nM
Cc1cccc2c1ccc1nc3cccc(C(=O)NCCN(C)C)c3nc12,0.8,98 nM,117 nM
COc1cccc2c1ccc1nc3ccc(N)c(C(=O)NCCN(C)C)c3nc12,0.85,29 nM,34 nM
COc1cccc2c1ccc1nc3cccc(C(=O)NC(C)CN(C)C)c3nc12 (stereo not drawn),1.4,44 nM,30 nM
CN(C)CCNC(=O)c1cccc2nc3ccc4c(CO)cccc4c3nc12,3.6,423 nM,117 nM
CN(C)CCNC(=O)c1cccc2nc3ccc4c(S(C)(=O)=O)cccc4c3nc12,2.8,3810 nM,1360 nM
CCN(CC)CCNC(=O)c1cccc2nc3ccc4c(OC)cccc4c3nc12,2.4,1000 nM,412 nM
COc1cccc2c1ccc1nc3cccc(C(=O)N[C@@H](C)CN(C)C)c3nc12,1.3,121 nM,96 nM
COc1cccc2c1ccc1nc3cccc(C(=O)N[C@@H](CN(C)C)C(C)C)c3nc12,1,20 nM,21 nM
CC(=O)Oc1cccc2c1ccc1nc3cccc(C(=O)NCCN(C)C)c3nc12,2.8,67 nM,24 nM
COc1ccc2ccc3nc4cccc(C(=O)NCCN(C)C)c4nc3c2c1,1,112 nM,110 nM
CN(C)CCNC(=O)c1cccc2nc3ccc4c(NS(C)(=O)=O)cccc4c3nc12,2.3,4990 nM,2130 nM
CN(C)CCNC(=O)c1cccc2nc3ccc4c(N)cccc4c3nc12,1.7,193 nM,111 nM
CN(C)CCNC(=O)c1cccc2nc3ccc4c(C(=O)O)cccc4c3nc12,–,> 5000 nM,> 5000 nM
COc1cccc2c1ccc1nc3cccc(C(=O)N[C@H](CO)CN(C)C)c3nc12,1.2,25 nM,20 nM
COc1ccc2c(ccc3nc4cccc(C(=O)NCCN(C)C)c4nc32)c1OC,1.8,804 nM,436 nM
COc1cccc2c1ccc1nc3cccc(C(=O)NCCN4CCOCC4)c3nc12,1.7,1000 nM,597 nM
COc1cccc2c1ccc1nc3cccc(C(=O)NC(Cc4ccccc4)CN(C)C)c3nc12 (stereo not drawn),1.1,513 nM,478 nM
CN(C)CCNC(=O)c1cccc2nc3ccc4ccc(O)cc4c3nc12,3.3,282 nM,86 nM
COc1cccc2c1ccc1nc3cccc(C(=O)NC(CCO)CN(C)C)c3nc12 (stereo not drawn),1.1,28 nM,26 nM
CN(C)CCNC(=O)c1cccc2nc3ccc4c(C#N)cccc4c3nc12,1.5,147 nM,101 nM
CN(C)CCNC(=O)c1cccc2nc3ccc4c(OCCN5CCOCC5)cccc4c3nc12,2.4,236 nM,99 nM
COc1cccc2c1ccc1nc3c(C)ccc(C(=O)NCCN(C)C)c3nc12,1.9,168 nM,87 nM
CCNC(=O)Oc1cccc2c1ccc1nc3cccc(C(=O)NCCN(C)C)c3nc12,1.6,103 nM,64 nM

SMILES,Rf (NCI-H69 [1]),IC50 (NCI-H69 [2]),IC50 (NCI-H69 [3])
CSc1cccc2c1ccc1nc3cccc(C(=O)NCCN(C)C)c3nc12,0.8,94 nM,121 nM
CN(C)CCNC(=O)c1c(O)ccc2nc3ccc4c(O)cccc4c3nc12,1.3,25 nM,19 nM
COc1cccc2c1ccc1nc3cccc(C(=O)N[C@@H](CN(C)C)[C@H](C)O)c3nc12,1,19 nM,19 nM
COc1cccc2c1ccc1nc3cccc(C(=O)NCCN(CCO)CCO)c3nc12,5.5,3380 nM,614 nM
CN(C)CCCOc1cccc2c1ccc1nc3cccc(C(=O)NCCN(C)C)c3nc12,0.8,91 nM,116 nM
CN(C)CCNC(=O)c1cccc2nc3ccc4c(OCCO)cccc4c3nc12,0.8,235 nM,303 nM
COc1cccc2c1ccc1nc3cccc(C(=O)NCCN4CCCC4)c3nc12,1.9,77 nM,40 nM
CN(C)CCNC(=O)c1cccc2nc3ccc4c(N(C)C)cccc4c3nc12,1.2,925 nM,778 nM
CN(C)CCNC(=O)c1cccc2nc3ccc4c(OCC(=O)O)cccc4c3nc12,>1.3,> 5000 nM,3840 nM
CN(C)CCNC(=O)c1cccc2nc3ccc4c(N(S(C)(=O)=O)S(C)(=O)=O)cccc4c3nc12,>2.3,> 5000 nM,2140 nM
COc1cccc2c1ccc1nc3cccc(C(=O)N[C@@H]4CCN(C)C4)c3nc12,1.6,128 nM,79 nM
COc1cccc2c1ccc1nc3cccc(C(=O)NCC(C)N(C)C)c3nc12 (stereo not drawn),1.2,126 nM,101 nM
COc1cccc2c1ccc1nc3cccc(C(=O)NCC(O)CN)c3nc12 (stereo not drawn),>9.7,> 5000 nM,515 nM
CN(C)CCNC(=O)c1cccc2nc3ccc4c(OCCCC#N)cccc4c3nc12,1.5,58 nM,39 nM
CNCCNC(=O)c1cccc2nc3ccc4c(OC)cccc4c3nc12,2.4,234 nM,99 nM
CNS(=O)(=O)c1cccc2c1ccc1nc3cccc(C(=O)NCCN(C)C)c3nc12,>7.8,> 5000 nM,638 nM
CC(=O)Nc1cccc2c1ccc1nc3cccc(C(=O)NCCN(C)C)c3nc12,>10.7,> 5000 nM,468 nM
COc1cccc2c1ccc1nc3cccc(C(=O)NCCCN(C)C)c3nc12,1.3,597 nM,470 nM
CCOC(=O)COc1cccc2c1ccc1nc3cccc(C(=O)NCCN(C)C)c3nc12,0.9,506 nM,587 nM
CCOc1cccc2c1ccc1nc3cccc(C(=O)NCCN(C)C)c3nc12,3.7,182 nM,49 nM
C#CCOc1cccc2c1ccc1nc3cccc(C(=O)NCCN(C)C)c3nc12,1.5,61 nM,40 nM
COc1cccc2c1ccc1nc3cc(Br)cc(C(=O)NCCN(C)C)c3nc12,0.6,100 nM,159 nM
COc1ccc2nc3ccc4c(OC)cccc4c3nc2c1C(=O)NCCN(C)C,1.4,3620 nM,2640 nM
CN(C)CCNC(=O)c1cccc2nc3ccc4c(OCC#N)cccc4c3nc12,0.9,24 nM,28 nM
COC(=O)c1cccc2c1ccc1nc3cccc(C(=O)NCCN(C)C)c3nc12,0.9,91 nM,103 nM
COc1cccc2c1ccc1nc3cccc(C(=O)NCCN4CCCCC4)c3nc12,2.1,330 nM,156 nM
